Source: ChEMBL document CHEMBL1255471, “Effects of inoculum, pH, and cations on the in vitro activity of fidaxomicin (OPT-80, PAR-101) against Clostridium difficile” (2010)
Values after ≈ are worked out from the molar mass of the structure shown.

Assays:
Type in all cases: functional
Clostridioides difficile [1] = test: Ratio of MIC for Clostridium difficile ATCC 9689 at pH 6 to MIC for Clostridium difficile ATCC 9689 at pH 8.1 by broth microdilution method
How it was run: (§1)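 Broth microdilution in brucella broth buffered at 10 or 100 mM with NaH2PO4·H2O (pH 7.0), MOPS (pH 8.0) or TAPS (pH 9.0), pH set in ambient air. Final anaerobic pH ranges were 6–7.6 (10 mM) and 6–8.1 (100 mM). Plates were equilibrated anaerobically for at least 3 h before inoculation. Data were pooled from three experiments, and ratios were taken between MICs at the two pH values.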

Clostridioides difficile [2] = test: Antibacterial activity against Clostridium difficile ATCC 700057 in presence of 45 mg/L of calcium ion by CLSI agar dilution method
Clostridioides difficile [3] = test: Antibacterial activity against Clostridium difficile ATCC 700057 in presence of 57 mg/L of magnesium ion by CLSI agar dilution method
Clostridioides difficile [4] = test: Antibacterial activity against Clostridium difficile ATCC 9689 in presence of 75 mg/L of calcium ion by CLSI agar dilution method
Clostridioides difficile [5] = test: Antibacterial activity against Clostridium difficile ATCC 9689 in presence of 57 mg/L of magnesium ion by CLSI agar dilution method
Clostridioides difficile [6] = test: Antibacterial activity against Clostridium difficile ATCC 9689 in presence of 21 mg/L of magnesium ion by CLSI agar dilution method
Clostridioides difficile [7] = test: Ratio of MIC for Clostridium difficile ATCC 700057 at pH 6.2 to MIC for Clostridium difficile ATCC 700057 at pH 7.9 by CLSI agar dilution method
How it was run: (§2)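 Agar dilution MICs were measured over anaerobic pH 6.2–8.0. Media were buffered with 100 mM NaH2PO4 (pH 7) or TAPS (pH 8) and set in ambient air above the target pH. After 3 h equilibration in the chamber (5% CO2), anaerobic pH was checked with a flat-bottomed probe. The pH 8.0 run was repeated, and ratios were taken between MICs at the two pH values.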

Clostridioides difficile [8] = test: Antibacterial activity against Clostridium difficile ATCC 700057 in presence of 30 mg/L of magnesium ion by CLSI agar dilution method
Clostridioides difficile [9] = test: Ratio of MIC for Clostridium difficile ATCC 9689 at pH 6 to MIC for Clostridium difficile ATCC 9689 at pH 7.5 by broth microdilution method; how it was run: as §1
Clostridioides difficile [10] = test: Ratio of MIC for Clostridium difficile ATCC 700057 at pH 7 to MIC for Clostridium difficile ATCC 700057 at pH 7.9 by CLSI agar dilution method; how it was run: as §2
Clostridioides difficile [11] = test: Antibacterial activity against Clostridium difficile ATCC 700057 by CLSI agar dilution method using 10^5 to 10^8 CFU/ml inoculum
How it was run: (§3)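 CLSI agar dilution in a glove box (10% H2, 5% CO2, 85% N2). A ~10^8 CFU/ml suspension was serially diluted 10-fold to 10^5–10^8 CFU/ml and 2 μl was spotted (10^2–10^5 CFU/spot). Runs were done at least in duplicate; the mode was reported, or the higher value when replicates split evenly.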

Clostridioides difficile [12] = test: Antibacterial activity against Clostridium difficile ATCC 9689 in presence of 45 mg/L of calcium ion by CLSI agar dilution method
Clostridioides difficile [13] = test: Antibacterial activity against Clostridium difficile ATCC 700057 in presence of 21 mg/L of magnesium ion by CLSI agar dilution method
Clostridioides difficile [14] = test: Antibacterial activity against Clostridium difficile ATCC 700057 in presence of 75 mg/L of calcium ion by CLSI agar dilution method
Clostridioides difficile [15] = test: Ratio of MIC for Clostridium difficile ATCC 700057 at pH 6 to MIC for Clostridium difficile ATCC 700057 at pH 7.5 by broth microdilution method; how it was run: as §1
Clostridioides difficile [16] = test: Ratio of MIC for Clostridium difficile ATCC 700057 at pH 6 to MIC for Clostridium difficile ATCC 700057 at pH 8.1 by broth microdilution method; how it was run: as §1
Clostridioides difficile [17] = test: Antibacterial activity against Clostridium difficile ATCC 700057 in presence of 33 mg/L of calcium ion by CLSI agar dilution method
Clostridioides difficile [18] = test: Ratio of MIC for Clostridium difficile ATCC 9689 at pH 7 to MIC for Clostridium difficile ATCC 9689 at pH 7.9 by CLSI agar dilution method; how it was run: as §2
Clostridioides difficile [19] = test: Ratio of MIC for Clostridium difficile ATCC 9689 at pH 6.2 to MIC for Clostridium difficile ATCC 9689 at pH 7.9 by CLSI agar dilution method; how it was run: as §2
Clostridioides difficile [20] = test: Antibacterial activity against Clostridium difficile ATCC 9689 in presence of 30 mg/L of magnesium ion by CLSI agar dilution method
Clostridioides difficile [21] = test: Antibacterial activity against Clostridium difficile ATCC 9689 in presence of 33 mg/L of calcium ion by CLSI agar dilution method
Clostridioides difficile [22] = test: Antibacterial activity against Clostridium difficile ATCC 9689 by CLSI agar dilution method using 10^5 to 10^8 CFU/ml inoculum; how it was run: as §3

Structure (SMILES): CCc1c(Cl)c(O)c(Cl)c(O)c1C(=O)O[C@H]1[C@H](O)[C@H](OC)[C@H](OC/C2=C\C=C\C[C@H](O)/C(C)=C/[C@H](CC)[C@@H](O[C@@H]3OC(C)(C)[C@@H](OC(=O)C(C)C)[C@H](O)[C@@H]3O)/C(C)=C/C(C)=C/C[C@@H]([C@@H](C)O)OC2=O)O[C@@H]1C [FIDAXOMICIN]
- Ratio (Clostridioides difficile [1]): 16
- MIC (Clostridioides difficile [2]): 0.125 µg/mL
- MIC (Clostridioides difficile [3]): 0.125 µg/mL
- MIC (Clostridioides difficile [4]): 0.063 µg/mL
- MIC (Clostridioides difficile [5]): 0.063 µg/mL
- MIC (Clostridioides difficile [6]): 0.063 µg/mL
- Ratio (Clostridioides difficile [7]): 8
- MIC (Clostridioides difficile [8]): 0.125 µg/mL
- Ratio (Clostridioides difficile [9]): 8
- Ratio (Clostridioides difficile [10]): 8
- MIC (Clostridioides difficile [11]): 0.125 µg/mL (≈ 0.118 µM)
- MIC (Clostridioides difficile [12]): 0.063 µg/mL
- MIC (Clostridioides difficile [13]): 0.125 µg/mL
- MIC (Clostridioides difficile [14]): 0.125 µg/mL
- Ratio (Clostridioides difficile [15]): 8
- Ratio (Clostridioides difficile [16]): 16
- MIC (Clostridioides difficile [17]): 0.125 µg/mL
- Ratio (Clostridioides difficile [18]): 8
- Ratio (Clostridioides difficile [19]): 8
- MIC (Clostridioides difficile [20]): 0.063 µg/mL
- MIC (Clostridioides difficile [21]): 0.063 µg/mL
- MIC (Clostridioides difficile [22]): 0.063 µg/mL (≈ 0.0595 µM)

Structure (SMILES): CN[C@H](CC(C)C)C(=O)N[C@H]1C(=O)N[C@@H](CC(N)=O)C(=O)N[C@H]2C(=O)N[C@H]3C(=O)N[C@H](C(=O)N[C@H](C(=O)O)c4cc(O)cc(O)c4-c4cc3ccc4O)[C@H](O)c3ccc(c(Cl)c3)Oc3cc2cc(c3O[C@@H]2O[C@H](CO)[C@@H](O)[C@H](O)[C@H]2O[C@H]2C[C@](C)(N)[C@H](O)[C@H](C)O2)Oc2ccc(cc2Cl)[C@H]1O [VANCOMYCIN]
- Ratio (Clostridioides difficile [1]): 16
- MIC (Clostridioides difficile [6]): 1 µg/mL
- Ratio (Clostridioides difficile [9]): 8
- MIC (Clostridioides difficile [13]): 1 µg/mL
- Ratio (Clostridioides difficile [15]): 8
- Ratio (Clostridioides difficile [16]): 16
- MIC (Clostridioides difficile [17]): 1 µg/mL
- MIC (Clostridioides difficile [21]): 1 µg/mL
